Experimental data: ChEMBL document CHEMBL5724801, “EUbOPEN Chemogenomics Library - Multiplex” (2024)
Values joined by “and” are separate entries in the source; they are usually repeats but may differ in a detail not shown here. Equal entries are not always repeated.

Experiments:
Fibroblast = experiment: Multiplex assay against human fibroblast; format: toxicity, cell-based
Summary of the method: (§1)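 Cells stained live at seeding with Hoechst33342, BioTracker Green Microtubule Cytoskeleton Dye, MitoTracker Red and Annexin V Alexa Fluor 680 were imaged on a CQ1 microscope at 37°C and 5% CO2 after compound addition. Their classification by CellPathfinder machine-learning gating ran from Hoechst high-intensity objects versus normal cells, to healthy, pyknosed or fragmented nuclei among normal cells, to mitotic or apoptotic among pyknosed cells. Tubulin, mitochondrial-mass and membrane-permeability phenotypes are per cents of healthy-nucleus cells.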

HEK-293T = experiment: Multiplex assay against HEK293T; format: toxicity, cell-based; settings: human; summary of the method: as §1
[1] = 12 h, 1 µM, compound concentration 1 uM
[2] = 12 h, 10 µM, compound concentration 10 uM
[3] = 24 h, 1 µM, compound concentration 1 uM
[4] = 24 h, 10 µM, compound concentration 10 uM
[5] = 48 h, 1 µM, compound concentration 1 uM
[6] = 48 h, 10 µM, compound concentration 10 uM

Cc1ccc(OCC(O)C(C)NC(C)C)c2c1CCC2.Cl (stereo not drawn)
Population Apoptotic (%) (Fibroblast; [1]): 36% and 28%
Population Fragmented Nuclei (%) (Fibroblast; [1]): 10% and 17%
Population Healthy Nuclei (%) (Fibroblast; [1]): 68% and 55%
Population Hoechst High Intensity Objects (%) (Fibroblast; [1]): 0% and 9%
Population Membrane Permeable-Phenotype (%) (Fibroblast; [1]): 0% and 4%
Population Mitochondria Different-Phenotype (%) (Fibroblast; [1]): 3% and 7%
Population Mitotic Cells (%) (Fibroblast; [1]): 63% and 71%
Population Normal (%) (Fibroblast; [1]): 99% and 90%
Population Pyknosed Nuclei (%) (Fibroblast; [1]): 20% and 27%
Population Tubulin-Different-Phenotype (%) (Fibroblast; [1]): 26% and 50%
Total Cell Count (Fibroblast; [1]): 159 and 210
Population Apoptotic (%) (Fibroblast; [2]): 47% and 25%
Population Fragmented Nuclei (%) (Fibroblast; [2]): 39% and 33%
Population Healthy Nuclei (%) (Fibroblast; [2]): 47% and 50%
Population Hoechst High Intensity Objects (%) (Fibroblast; [2]): 1% and 2%
Population Membrane Permeable-Phenotype (%) (Fibroblast; [2]): 0% and 7%
Population Mitochondria Different-Phenotype (%) (Fibroblast; [2]): 12% and 17%
Population Mitotic Cells (%) (Fibroblast; [2]): 52% and 74%
Population Normal (%) (Fibroblast; [2]): 98% and 97%
Population Pyknosed Nuclei (%) (Fibroblast; [2]): 12% and 16%
Population Tubulin-Different-Phenotype (%) (Fibroblast; [2]): 52% and 54%
Total Cell Count (Fibroblast; [2]): 138 and 168
Population Apoptotic (%) (Fibroblast; [3]): 57% and 20%
Population Fragmented Nuclei (%) (Fibroblast; [3]): 11% and 27%
Population Healthy Nuclei (%) (Fibroblast; [3]): 74% and 46%
Population Hoechst High Intensity Objects (%) (Fibroblast; [3]): 0% and 15%
Population Membrane Permeable-Phenotype (%) (Fibroblast; [3]): 4% and 1%
Population Mitochondria Different-Phenotype (%) (Fibroblast; [3]): 5% and 8%
Population Mitotic Cells (%) (Fibroblast; [3]): 42% and 80%
Population Normal (%) (Fibroblast; [3]): 100% and 84%
Population Pyknosed Nuclei (%) (Fibroblast; [3]): 13% and 26%
Population Tubulin-Different-Phenotype (%) (Fibroblast; [3]): 30% and 52%
Total Cell Count (Fibroblast; [3]): 154 and 201
Population Apoptotic (%) (Fibroblast; [4]): 35% and 36%
Population Fragmented Nuclei (%) (Fibroblast; [4]): 39% and 35%
Population Healthy Nuclei (%) (Fibroblast; [4]): 49% and 50%
Population Hoechst High Intensity Objects (%) (Fibroblast; [4]): 1% and 5%
Population Membrane Permeable-Phenotype (%) (Fibroblast; [4]): 1% and 4%
Population Mitochondria Different-Phenotype (%) (Fibroblast; [4]): 13% and 14%
Population Mitotic Cells (%) (Fibroblast; [4]): 64% and 63%
Population Normal (%) (Fibroblast; [4]): 98% and 94%
Population Pyknosed Nuclei (%) (Fibroblast; [4]): 11% and 13%
Population Tubulin-Different-Phenotype (%) (Fibroblast; [4]): 63% and 65%
Total Cell Count (Fibroblast; [4]): 151 and 168
Population Apoptotic (%) (Fibroblast; [5]): 64% and 34%
Population Fragmented Nuclei (%) (Fibroblast; [5]): 16% and 37%
Population Healthy Nuclei (%) (Fibroblast; [5]): 71% and 42%
Population Hoechst High Intensity Objects (%) (Fibroblast; [5]): 4% and 11%
Population Membrane Permeable-Phenotype (%) (Fibroblast; [5]): 0% and 5%
Population Mitochondria Different-Phenotype (%) (Fibroblast; [5]): 1% and 8%
Population Mitotic Cells (%) (Fibroblast; [5]): 35% and 65%
Population Normal (%) (Fibroblast; [5]): 95% and 88%
Population Pyknosed Nuclei (%) (Fibroblast; [5]): 11% and 20%
Population Tubulin-Different-Phenotype (%) (Fibroblast; [5]): 23% and 60%
Total Cell Count (Fibroblast; [5]): 155 and 196
Population Apoptotic (%) (Fibroblast; [6]): 71% and 60%
Population Fragmented Nuclei (%) (Fibroblast; [6]): 35% and 39%
Population Healthy Nuclei (%) (Fibroblast; [6]): 50%
Population Hoechst High Intensity Objects (%) (Fibroblast; [6]): 1% and 7%
Population Membrane Permeable-Phenotype (%) (Fibroblast; [6]): 0% and 5%
Population Mitochondria Different-Phenotype (%) (Fibroblast; [6]): 9% and 10%
Population Mitotic Cells (%) (Fibroblast; [6]): 28% and 40%
Population Normal (%) (Fibroblast; [6]): 98% and 92%
Population Pyknosed Nuclei (%) (Fibroblast; [6]): 13% and 10%
Population Tubulin-Different-Phenotype (%) (Fibroblast; [6]): 68% and 63%
Total Cell Count (Fibroblast; [6]): 155 and 157
Population Apoptotic (%) (HEK-293T; [1]): 34% and 45%
Population Fragmented Nuclei (%) (HEK-293T; [1]): 6% and 5%
Population Healthy Nuclei (%) (HEK-293T; [1]): 81% and 84%
Population Hoechst High Intensity Objects (%) (HEK-293T; [1]): 5%
Population Membrane Permeable-Phenotype (%) (HEK-293T; [1]): 0%
Population Mitochondria Different-Phenotype (%) (HEK-293T; [1]): 54% and 65%
Population Mitotic Cells (%) (HEK-293T; [1]): 65% and 54%
Population Normal (%) (HEK-293T; [1]): 94%
Population Pyknosed Nuclei (%) (HEK-293T; [1]): 12% and 10%
Population Tubulin-Different-Phenotype (%) (HEK-293T; [1]): 40% and 22%
Total Cell Count (HEK-293T; [1]): 409 and 360
Population Apoptotic (%) (HEK-293T; [2]): 43%
Population Fragmented Nuclei (%) (HEK-293T; [2]): 7% and 9%
Population Healthy Nuclei (%) (HEK-293T; [2]): 67% and 76%
Population Membrane Permeable-Phenotype (%) (HEK-293T; [2]): 0%
Population Mitochondria Different-Phenotype (%) (HEK-293T; [2]): 66% and 79%
Population Mitotic Cells (%) (HEK-293T; [2]): 56%
Population Normal (%) (HEK-293T; [2]): 96% and 81%
Population Pyknosed Nuclei (%) (HEK-293T; [2]): 25% and 14%
Population Tubulin-Different-Phenotype (%) (HEK-293T; [2]): 61% and 59%
Total Cell Count (HEK-293T; [2]): 247 and 323
Population Apoptotic (%) (HEK-293T; [3]): 35% and 28%
Population Fragmented Nuclei (%) (HEK-293T; [3]): 6% and 7%
Population Healthy Nuclei (%) (HEK-293T; [3]): 80% and 83%
Population Hoechst High Intensity Objects (%) (HEK-293T; [3]): 3% and 4%
Population Membrane Permeable-Phenotype (%) (HEK-293T; [3]): 0%
Population Mitochondria Different-Phenotype (%) (HEK-293T; [3]): 38% and 45%
Population Mitotic Cells (%) (HEK-293T; [3]): 64% and 71%
Population Normal (%) (HEK-293T; [3]): 96% and 95%
Population Pyknosed Nuclei (%) (HEK-293T; [3]): 12% and 9%
Population Tubulin-Different-Phenotype (%) (HEK-293T; [3]): 25% and 17%
Total Cell Count (HEK-293T; [3]): 548 and 444
